Assays:
[1] = Antiinflammatory activity in human PBMC cells assessed as inhibition of LPS induced TNF alpha production preincubated for 1 hr followed by LPS stimulation and measured after 16 hrs by MSD analysis; format: functional, cell-based
[2] = Plasma protein binding in human; format: ADME, cell-free; conditions: read-out: PPB (converted)
Procedure, shortened: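 Binding to rat and human plasma was measured in vitro by ultracentrifugation.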

[3] = Inhibition of TNFalpha production in LPS induced human Whole blood cell preincubated with compound for 1 hr followed by LPS induction and measured after 4 hrs; format: functional, cell-based
Procedure, shortened: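 Human whole blood was stimulated with LPS 100 ng/ml for 4 h. Plasma TNFα was read by MSD kit. Three separate experiments in duplicate, mean ±S.E.M. IC50 by 4-parameter nonlinear regression.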

[4] = Inhibition of recombinant RSK1/2/3/4 (unknown origin) using KKKALSRQLSVAA as substrate incubated for 1 hr followed by substrate addition in presence of ATP; design: species or system Homo sapiens
Procedure, shortened: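 MAPKAP family kinases were activated by p38α (1:50 molar, 250 μM ATP, 1 h, 30°C). Assays ran in 20 mM HEPES pH 7.5, 10 mM MgCl2, 1 mM DTT, 0.01% BSA, 0.0005% Tween-20, at MgATP fixed at each enzyme's Km(app). The 33P-labelled product peptide was separated by ion exchange. Duplicate experiments. MSK1 (367-802) and MSK2 (351-772) were N-terminal 6xHis constructs from Sf9 cells.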

[5] = AUC in chronic SCW-induced arthritis Lewis rat model plasma at ED80 concentration; format: ADME, cell-free
Procedure, shortened: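 Female Lewis rats (125-140 g) received a single i.p. streptococcal cell wall injection. Animals showing the acute phase were pooled, 4-8 per group over three experiments. Dosing was oral gavage b.i.d., days 10-21, in methylcellulose-Tween-20 vehicle. Hind paw volume was read by displacement plethysmometer on day 21, as % inhibition of swelling. Plasma was sampled up to 11 h after the last dose, 3 rats per dose. ED values came from fitted curves.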

[6] = Inhibition of TNF-alpha production in LPS-induced human U-937 cells preincubated with compound for 1 hr followed by LPS induction and measured after 4 hrs by MSD analysis; format: functional, cell-based
Procedure, shortened: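 U937 cells were pretreated with compound for 1 h (<1% DMSO final), then stimulated with LPS 100 ng/ml at 37°C. Media TNFα was read at 4 h by MSD electrochemiluminescence. Three separate experiments in duplicate, mean ±S.E.M. IC50 by 4-parameter nonlinear regression.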

[7] = Inhibition of TNF alpha production in LPS induced human PBMC cells preincubated with compound for 1 hr followed by LPS induction and measured after 16 hrs by MSD analysis; format: functional, cell-based
[8] = Plasma concentration in po dosed LPS-induced Lewis rat model at ED80 concentration measured after 5.5 hrs of initial dose by LC-MS/MS analysis; format: ADME, organism-based
Procedure, shortened: (§1)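 Male Lewis rats (225-250 g, 5 per group) were fasted 18 h, then dosed orally at 0.2-60 mg/kg as a suspension in 0.5% methylcellulose/0.025% Tween 20. LPS 1 mg/kg was given i.v. 4 h later. Blood was taken by cardiac puncture 90 min after LPS. Serum TNFα was read by ELISA and drug by LC-MS/MS, three independent experiments. 4-parameter fit. Unbound values were corrected with measured rat plasma protein binding.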

[9] = biological target: Cyclin-dependent kinase 5/CDK5 activator 1 (Homo sapiens, UniProt Q00535); test: Inhibition of CDK5/p35 (unknown origin); format: protein-complex assay
Procedure, shortened: (§2)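 Kinase panel: 200 kinases were first screened at 1 μM inhibitor for percent inhibition. Those above 50% inhibition were then titrated for IC50. MgATP was fixed at the Km(app) determined for each enzyme.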

[10] = Antiinflammatory activity in human Whole blood cell assessed as inhibition of LPS induced IL-6 production preincubated for 1 hr followed by LPS stimulation and measured after 16 hrs by MSD analysis; format: functional, cell-based
Procedure, shortened: (§3)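 Human whole blood was stimulated ex vivo with LPS 100 ng/ml. Plasma cytokines were read by MSD 4-plex: TNFα at 4 h; IL-1β, IL-6 and IL-8 at 16 h. Data are means ±S.E.M. of two independent experiments in duplicate, three donors. IC50 by 4-parameter nonlinear regression.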

[11] = biological target: Receptor-interacting serine/threonine-protein kinase 2 (Homo sapiens, UniProt O43353); test: Inhibition of RIPK2 (unknown origin); procedure, shortened: as §2
[12] = biological target: Cyclin-dependent kinase 1/cyclin B1 (Homo sapiens, UniProt P06493); test: Inhibition of CDK1/cycB (unknown origin); format: protein-complex assay; procedure, shortened: as §2
[13] = biological target: T1, MAP kinase-activated protein kinase 2 (Homo sapiens, UniProt P49137)
[14] = Inhibition of IL-1 beta production in LPS induced human Whole blood cell preincubated with compound for 1 hr followed by LPS induction and measured after 16 hrs; format: functional, cell-based; procedure, shortened: as §3
[15] = Half life in Sprague-Dawley rat measured upto 24 hrs by […] analysis; format: ADME; conditions: in vivo
Procedure, shortened: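 Male Sprague-Dawley rats (275-300 g), carotid-catheterized and acclimated overnight. Dosing was i.v. at 1 mpk (n=2) in 70% saline/20% PEG-400/10% ethanol, or oral at 3 mpk (n=3) as a suspension in 0.5% HPMC/Tween. Plasma drug was measured by LC-MS/MS. Cmax and Tmax were read from individual profiles. t½ came from the terminal log-linear slope and AUC by the linear trapezoidal rule. CL = dose/AUC0-∞, Vdss = CL×MRT, F = dose-normalized AUC po/iv.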

[16] = Antiinflammatory activity in human Whole blood cell assessed as inhibition of LPS induced IL-1 beta production preincubated for 1 hr followed by LPS stimulation and measured after 16 hrs by MSD analysis; format: functional, cell-based; procedure, shortened: as §3
[17] = biological target: MAP kinase-interacting serine/threonine-protein kinase 2 (Homo sapiens, UniProt Q9HBH9); test: Inhibition of recombinant MNK2 (unknown origin) using KKKALSRQLSVAA as substrate incubated for 1 hr followed by substrate addition in presence of ATP
Procedure, shortened: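 Recombinant MAPKAP kinase was first activated with activated p38α (1:50 molar ratio) and 250 μM ATP for 1 hr at 30°C. Activity was then assayed at Km(app) MgATP by ion-exchange separation of 33P-labeled product peptide. IC50 was taken from duplicate experiments.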

[18] = biological target: T1, MAP kinase-activated protein kinase 2; remark: listed apart in the source
[19] = Inhibition of IL-8 production in LPS induced human PBMC cells preincubated with compound for 1 hr followed by LPS induction and measured after 16 hrs by MSD analysis; format: functional, cell-based
Procedure, shortened: (§4)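 Human PBMCs were pretreated with compound for 1 h (<1% DMSO final), then stimulated with LPS 100 ng/ml at 37°C. Cytokines in culture media were read by MSD 4-plex: TNFα at 4 h; IL-1β, IL-6 and IL-8 at 16 h. Data are means ±S.E.M. of two independent experiments in duplicate, three donors. IC50 by 4-parameter nonlinear regression.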

[20] = Inhibition of IL-1 beta production in LPS induced human PBMC cells preincubated with compound for 1 hr followed by LPS induction and measured after 16 hrs by MSD analysis; format: functional, cell-based; procedure, shortened: as §4
[21] = Unbound plasma concentration in po dosed LPS-induced Lewis rat model at ED50 concentration measured after 5.5 hrs of initial dose by LC-MS/MS analysis; format: ADME, organism-based; conditions: in vivo; procedure, shortened: as §1

T1 sequence (P49137 whole entry, looked up): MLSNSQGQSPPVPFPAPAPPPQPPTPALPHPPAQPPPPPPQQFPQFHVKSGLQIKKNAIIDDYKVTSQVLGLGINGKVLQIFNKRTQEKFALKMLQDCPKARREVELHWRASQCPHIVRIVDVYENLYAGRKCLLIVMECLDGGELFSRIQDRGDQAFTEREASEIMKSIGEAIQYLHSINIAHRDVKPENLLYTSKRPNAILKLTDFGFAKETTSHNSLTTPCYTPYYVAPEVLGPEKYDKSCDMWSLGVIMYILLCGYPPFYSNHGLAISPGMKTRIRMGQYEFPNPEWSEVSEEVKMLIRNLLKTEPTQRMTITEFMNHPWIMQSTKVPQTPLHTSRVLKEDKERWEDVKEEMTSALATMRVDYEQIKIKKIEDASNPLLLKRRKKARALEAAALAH
Sequence of Receptor-interacting serine/threonine-protein kinase 2 (O43353 whole entry): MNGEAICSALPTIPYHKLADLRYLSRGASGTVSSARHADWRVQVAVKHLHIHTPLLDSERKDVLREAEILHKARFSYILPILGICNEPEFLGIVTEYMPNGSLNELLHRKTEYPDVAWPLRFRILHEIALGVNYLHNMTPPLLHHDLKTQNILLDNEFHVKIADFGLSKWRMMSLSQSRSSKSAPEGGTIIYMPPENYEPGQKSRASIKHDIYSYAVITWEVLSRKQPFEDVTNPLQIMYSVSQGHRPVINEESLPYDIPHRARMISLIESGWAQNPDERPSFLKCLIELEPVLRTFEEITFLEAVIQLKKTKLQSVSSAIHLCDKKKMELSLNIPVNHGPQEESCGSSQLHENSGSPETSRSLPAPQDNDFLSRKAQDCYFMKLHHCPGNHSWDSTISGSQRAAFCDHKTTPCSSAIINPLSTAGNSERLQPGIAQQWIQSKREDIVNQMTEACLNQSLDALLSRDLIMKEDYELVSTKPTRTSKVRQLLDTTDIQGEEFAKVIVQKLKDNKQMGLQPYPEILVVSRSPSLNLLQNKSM
Sequence of Cyclin-dependent kinase 1/cyclin B1 (P06493 whole entry): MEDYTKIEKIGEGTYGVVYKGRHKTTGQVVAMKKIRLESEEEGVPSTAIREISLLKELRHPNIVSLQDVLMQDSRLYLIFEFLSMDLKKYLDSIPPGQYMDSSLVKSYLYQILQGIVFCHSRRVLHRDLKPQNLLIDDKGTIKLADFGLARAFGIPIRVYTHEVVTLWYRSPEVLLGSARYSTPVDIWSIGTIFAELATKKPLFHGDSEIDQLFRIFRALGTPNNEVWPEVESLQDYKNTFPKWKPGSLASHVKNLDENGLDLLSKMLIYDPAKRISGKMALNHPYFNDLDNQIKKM
Sequence of Cyclin-dependent kinase 1/cyclin B1 (P14635 whole entry, further chain): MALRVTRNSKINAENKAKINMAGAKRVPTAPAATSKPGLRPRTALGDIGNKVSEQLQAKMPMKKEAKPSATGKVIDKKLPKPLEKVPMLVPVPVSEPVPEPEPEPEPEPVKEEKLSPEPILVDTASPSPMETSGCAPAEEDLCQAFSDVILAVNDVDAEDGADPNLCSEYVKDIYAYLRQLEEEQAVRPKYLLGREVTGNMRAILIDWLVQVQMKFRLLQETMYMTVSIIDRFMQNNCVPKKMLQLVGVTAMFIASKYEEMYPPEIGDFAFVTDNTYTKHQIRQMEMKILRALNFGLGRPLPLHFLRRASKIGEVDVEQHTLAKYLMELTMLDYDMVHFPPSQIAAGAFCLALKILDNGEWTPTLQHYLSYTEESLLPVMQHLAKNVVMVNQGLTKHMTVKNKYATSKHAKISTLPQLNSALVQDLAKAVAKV
Sequence of Cyclin-dependent kinase 5/CDK5 activator 1 (Q00535 whole entry): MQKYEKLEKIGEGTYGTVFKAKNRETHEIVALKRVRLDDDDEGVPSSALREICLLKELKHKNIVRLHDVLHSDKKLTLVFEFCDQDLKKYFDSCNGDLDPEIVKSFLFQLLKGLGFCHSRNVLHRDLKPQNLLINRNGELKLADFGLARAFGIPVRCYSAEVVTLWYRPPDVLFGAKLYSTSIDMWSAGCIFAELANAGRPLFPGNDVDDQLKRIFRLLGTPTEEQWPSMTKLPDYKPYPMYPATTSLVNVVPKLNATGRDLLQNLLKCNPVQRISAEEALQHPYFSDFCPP
Sequence of Cyclin-dependent kinase 5/CDK5 activator 1 (Q15078 whole entry, further chain): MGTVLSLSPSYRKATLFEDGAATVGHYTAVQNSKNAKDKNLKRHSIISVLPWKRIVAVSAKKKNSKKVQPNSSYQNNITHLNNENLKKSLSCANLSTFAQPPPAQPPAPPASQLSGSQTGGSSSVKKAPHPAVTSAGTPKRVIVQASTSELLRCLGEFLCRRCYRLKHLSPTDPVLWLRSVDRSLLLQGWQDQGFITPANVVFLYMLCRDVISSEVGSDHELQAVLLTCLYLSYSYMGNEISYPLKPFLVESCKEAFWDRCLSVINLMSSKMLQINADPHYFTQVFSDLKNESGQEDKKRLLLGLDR
Sequence of MAP kinase-interacting serine/threonine-protein kinase 2 (Q9HBH9 whole entry): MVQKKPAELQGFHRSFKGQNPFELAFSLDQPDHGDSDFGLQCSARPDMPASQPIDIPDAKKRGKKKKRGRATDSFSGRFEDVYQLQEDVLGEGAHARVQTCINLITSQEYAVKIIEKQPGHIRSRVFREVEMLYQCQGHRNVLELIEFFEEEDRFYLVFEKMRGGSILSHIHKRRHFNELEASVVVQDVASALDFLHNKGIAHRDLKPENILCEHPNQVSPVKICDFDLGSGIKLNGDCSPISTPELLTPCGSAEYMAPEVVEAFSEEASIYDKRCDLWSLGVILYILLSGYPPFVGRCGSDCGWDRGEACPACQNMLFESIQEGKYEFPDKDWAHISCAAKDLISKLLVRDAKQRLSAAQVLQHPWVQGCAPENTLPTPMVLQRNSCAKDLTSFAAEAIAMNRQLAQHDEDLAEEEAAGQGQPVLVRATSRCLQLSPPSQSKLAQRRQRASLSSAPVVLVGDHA

IC50 [1]: 0.214 µM | fraction unbound [2]: 0.064 | IC50 [3]: 1.97 µM | IC50 [4]: > 1 µM | AUC [5]: 117 µM·h | IC50 [6]: 0.159 µM | IC50 [7]: 0.16 µM | concentration at 5.5 h [8]: 4200 nM | IC50 [9]: 0.902 µM | IC50 [10]: 10.3 µM | IC50 [11]: 0.59 µM | IC50 [12]: 0.354 µM | fIC50 [13]: 126 nM | IC50 [14]: > 25 µM | half-life [15]: 9.1 h | IC50 [16]: > 20 µM | IC50 [17]: 0.148 µM | T1/2 [18]: 2.43 min | IC50 [19]: 2.09 µM | IC50 [20]: 2.78 µM | Cp(f) [21]: 110 nM
SMILES: Cc1ccc(-c2ccc3c(ccc4sc5c(c43)NC[C@@H](C)NC5=O)n2)cn1
